Reference: ChEMBL document CHEMBL2176975, “Novel toll-like receptor 2 ligands for targeted pancreatic cancer imaging and immunotherapy” (J Med Chem, 2012)
Non-standard residues stand in square brackets, D forms with d. Residues, ends and D or L forms follow the SMILES beside them. *: point of attachment. Propyl(2R-PamO,3-PamO) = CCCCCCCCCCCCCCCC(=O)OC[C@H](C*)OC(=O)CCCCCCCCCCCCCCC; X1 = CC(=O)NCCCOCCOCCOCCCNC(=O)COCC(=O)*; Palmitoyl = CCCCCCCCCCCCCCCC(=O)*

Key:
Toll-like receptor 2 [1] = target: T1, Toll-like receptor 2 (Homo sapiens, UniProt O60603); assay: Agonist activity at human TLR2 expressed in HEK293 cells assessed as induction of NF-kappaB signaling after 24 hrs by luminescence based luciferase reporter gene assay relative to 1 ug/mL of SAA; type: functional, cell-based
T1 sequence (O60603 whole entry): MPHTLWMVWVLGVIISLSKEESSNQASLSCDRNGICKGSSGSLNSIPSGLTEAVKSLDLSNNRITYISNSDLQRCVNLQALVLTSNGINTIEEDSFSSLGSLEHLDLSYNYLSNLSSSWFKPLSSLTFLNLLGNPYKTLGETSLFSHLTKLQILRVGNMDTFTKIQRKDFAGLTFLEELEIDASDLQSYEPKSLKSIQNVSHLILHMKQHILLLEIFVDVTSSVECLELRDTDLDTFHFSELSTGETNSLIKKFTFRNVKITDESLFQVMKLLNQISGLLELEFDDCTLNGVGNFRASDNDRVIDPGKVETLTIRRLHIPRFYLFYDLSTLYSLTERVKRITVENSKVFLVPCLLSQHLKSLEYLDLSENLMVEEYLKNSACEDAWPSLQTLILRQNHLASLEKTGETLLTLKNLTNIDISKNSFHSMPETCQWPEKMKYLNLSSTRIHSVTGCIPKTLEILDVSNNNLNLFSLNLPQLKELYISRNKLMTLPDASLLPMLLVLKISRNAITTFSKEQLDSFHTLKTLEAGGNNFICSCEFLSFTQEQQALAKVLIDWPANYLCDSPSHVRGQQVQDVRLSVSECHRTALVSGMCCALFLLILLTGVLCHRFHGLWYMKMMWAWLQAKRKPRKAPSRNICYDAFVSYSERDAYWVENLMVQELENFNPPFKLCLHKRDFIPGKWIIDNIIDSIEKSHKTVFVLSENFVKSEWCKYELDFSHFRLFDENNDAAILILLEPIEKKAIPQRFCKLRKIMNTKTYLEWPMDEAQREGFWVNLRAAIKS
Outline: (§1)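 HEK-293/hTLR2 reporter cells transiently transfected with NF-κB-luciferase plasmid pNifty-Luc, stimulated 24 h with test compound at 1 μg/mL; luciferin-induced luminescence read. Fold enhancement taken versus serum amyloid A at 1 μg/mL or 10 μg/mL; n = 4.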

Mus musculus [2] = organism: Mus musculus; assay: Immunomodulatory activity in Trp1455/9M peptide immunized C57BL/6 mouse assessed as Trp1455/9M specific CD8+ T cells in blood at 50 ug using Trp1455/9M/ H-2Db staining measured after 7 of immunization by FACS analysis; type: functional, T-cell
Outline: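 C57BL/6 mice, 6-8 weeks old, immunized i.v. (200 μL) with a mixture of 100 μg Trp1_455/9M peptide, 50 μg anti-CD40 antibody (FGK45.5) and 50 μg TLR2 agonist. Submandibular blood taken, red cells lysed with ammonium chloride, stained 40 min on ice with CD8a, Trp1_455/9M/H-2Db tetramer and anti-MHC class II. Tetramer+ % of CD8+ cells read by flow cytometry; three mice per group.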

Toll-like receptor 2 [3] = target: T1, Toll-like receptor 2; assay: Agonist activity at human TLR2 expressed in HEK293 cells assessed as induction of NF-kappaB signaling after 24 hrs by luminescence based luciferase reporter gene assay relative to 10 ug/mL of SAA; type: functional, cell-based; outline: as §1
Mus musculus [4] = organism: Mus musculus; assay: Immunomodulatory activity in Trp1455/9M peptide immunized C57BL/6 mouse assessed as Trp1455/9M specific CD8+ T cells in blood at 50 ug using Trp1455/9M/ H-2Db staining measured after 21 of immunization by FACS analysis; type: functional, T-cell
Outline: (§2)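 C57BL/6 mice, 6-8 weeks, immunized iv with 100 μg Trp1 455/9M peptide, 50 μg anti-CD40 antibody and 50 μg TLR2 agonist in 200 μL. Submandibular blood on days 7, 21, 34, red cells lysed, stained 40 min on ice with CD8a antibody, Trp1 455/9M/H-2Db tetramer and anti-MHC II; % tetramer-positive CD8+ cells by flow cytometry; three mice per group, mean and SD.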

Toll-like receptor 2 [5] = target: T1, Toll-like receptor 2; assay: Displacement of Eu-DTPA from human TLR2 expressed in HEK293 cells after 1 hr; type: cell-based
Outline: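 Live-cell europium TRF competition binding in HEK-293/hTLR2 (poly-D-lysine plates) or SU.86.86 cells grown 2 days to ~80% confluence. Unlabeled ligand 1 μM to 0.01 nM plus 90 nM Eu-DTPA-labeled tracer, 1 h at 37°C; three washes, enhancement solution 30 min at 37°C, read at 340 nm excitation/615 nm emission with time delay.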

Mus musculus [6] = organism: Mus musculus; assay: Toxicity in Trp1455/9M peptide immunized C57BL/6 mouse at 50 ug measured after 34 of immunization; type: organism-based; conditions: in vivo
Toll-like receptor 2 [7] = target: T1, Toll-like receptor 2; assay: Agonist activity at human TLR2 expressed in HEK293 cells assessed as induction of NF-kappaB signaling after 24 hrs by luminescence based luciferase reporter gene assay; type: functional, cell-based
Mus musculus [8] = organism: Mus musculus; assay: Immunomodulatory activity in Trp1455/9M peptide immunized C57BL/6 mouse assessed as Trp1455/9M specific CD8+ T cells in blood at 50 ug using Trp1455/9M/ H-2Db staining measured after 34 of immunization by FACS analysis; type: functional, T-cell; outline: as §2

Structure (SMILES) | fold change (FC) (Toll-like receptor 2 [1]) | Activity (Mus musculus [2]) | fold change (FC) (Toll-like receptor 2 [3]) | Activity (Mus musculus [4]) | Ki (Toll-like receptor 2 [5]) | Activity (Mus musculus [6]) | EC50 (Toll-like receptor 2 [7]) | Activity (Mus musculus [8])
CCCCCCCCCCCCCCCC(=O)OC[C@H](CSC[C@H](NC(=O)COCC(=O)NCCCOCCOCCOCCCNC(C)=O)C(=O)NCC(=O)N[C@H](CO)C(=O)NCCCOCCOCCOCCCNC(=O)COCC(N)=O)OC(=O)CCCCCCCCCCCCCCC | 14 | 49.6% | 5.2 | 14.6% | 25 nM | Non-toxic | 20 nM | 6.63%
CCCCCCCCCCCCCCCC(=O)OC[C@H](CSC[C@H](N)C(=O)N[C@@H](CO)C(=O)N[C@@H](CCCCN)C(=O)N[C@@H](CCCCN)C(=O)N[C@@H](CCCCN)C(=O)N[C@@H](CCCCN)C(=O)O)OC(=O)CCCCCCCCCCCCCCC (H-C(Propyl(2R-PamO,3-PamO))SKKKK-OH) | – | 56.6% | – | 18.4% | – | Non-toxic | 3.7 nM | 11.3%
CCCCCCCCCCCCCCCC(=O)N[C@@H](CSC[C@@H](COC(=O)CCCCCCCCCCCCCCC)OC(=O)CCCCCCCCCCCCCCC)C(=O)N[C@@H](CO)C(=O)N[C@@H](CCCCN)C(=O)N[C@@H](CCCCN)C(=O)N[C@@H](CCCCN)C(=O)N[C@@H](CCCCN)C(=O)O (Palmitoyl-C(Propyl(2R-PamO,3-PamO))SKKKK-OH) | – | – | – | 16.8% | – | Non-toxic | 23 nM | 10.2%
CCCCCCCCCCCCCCCC(=O)OC[C@H](CSC[C@H](NC(=O)COCC(=O)NCCCOCCOCCOCCCNC(C)=O)C(=O)NCC(=O)N[C@@H](CO)C(=O)N[C@@H](CCC(N)=O)C(=O)N[C@@H](CC(N)=O)C(=O)N[C@@H](CC(C)C)C(=O)N[C@@H](C)C(=O)N[C@@H](CO)C(=O)N[C@@H](CC(C)C)C(=O)N[C@@H](CCC(=O)O)C(=O)N[C@@H](CCC(=O)O)C(N)=O)OC(=O)CCCCCCCCCCCCCCC (X1-C(Propyl(2R-PamO,3-PamO))GSQNLASLEE-NH2) | 13 | – | 4.8 | – | – | – | – | –
CCCCCCCCCCCCCCCC(=O)OC[C@H](CSC[C@H](NC(=O)COCC(=O)NCCCOCCOCCOCCCNC(C)=O)C(=O)N[C@H](CO)C(=O)N[C@H](CCCNC(=N)N)C(=O)N[C@H](Cc1ccccc1)C(=O)N[C@H](CC(=O)O)C(=O)N[C@H](CCC(=O)O)C(=O)N[C@H](CC(=O)O)C(=O)N[C@H](CC(=O)O)C(=O)N[C@H](CC(C)C)C(=O)N[C@H](CCC(=O)O)C(N)=O)OC(=O)CCCCCCCCCCCCCCC (X1-C(Propyl(2R-PamO,3-PamO))[dS][dR][dF][dD][dE][dD][dD][dL][dE]-NH2) | 11 | – | 4.2 | – | – | – | – | –
